≈ marks a conversion by molar mass, not a printed value.
Columns and labels:
[1] = tested on: Bifidobacterium adolescentis; assay: Antimicrobial activity against Bifidobacterium adolescentis assessed as percent resistant isolates after 48 hrs by agar dilution method; assay type: functional
Summary of the method: (§1)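 CLSI agar dilution on recent Korean clinical anaerobe isolates. Inoculum 10^5 CFU per spot by replicator. Plates incubated in an anaerobic chamber at 37°C for 48 h. For piperacillin plus tazobactam, tazobactam was held constant at 4 μg/ml. Resistance and susceptibility rates derived from MICs.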

Hoylesella oralis = assay: Antimicrobial activity against Prevotella oralis assessed as percent susceptible isolates after 48 hrs by agar dilution method; assay type: functional
Summary of the method: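 CLSI agar dilution MIC testing of clinical isolates. 10^5 CFU spotted by replicator, plates incubated 48 h at 37°C in an anaerobic chamber. Susceptibility rates derived from the MICs.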

Eggerthella lenta [2] = assay: Antimicrobial activity against Eubacterium lentum assessed as percent resistant isolates after 48 hrs by agar dilution method; assay type: functional; summary of the method: as §1
[3] = tested on: Porphyromonas asaccharolytica; assay: Antimicrobial activity against Porphyromonas asaccharolytica after 48 hrs by agar dilution method; assay type: functional
Summary of the method: (§2)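 CLSI agar dilution (M11-A7); inoculum 10^5 CFU applied by replicator; plates incubated anaerobically 48 h at 37°C. For piperacillin-tazobactam, tazobactam held constant at 4 μg/ml.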

Fusobacterium nucleatum = assay: Antimicrobial activity against Fusobacterium nucleatum after 48 hrs by agar dilution method; assay type: functional; summary of the method: as §2
Bacteroides ovatus [4] = assay: Antimicrobial activity against Bacteroides ovatus assessed as percent resistant isolates after 48 hrs by agar dilution method; assay type: functional; summary of the method: as §1
Bacteroides fragilis [5] = assay: Antimicrobial activity against Bacteroides fragilis assessed as percent susceptible isolates after 48 hrs by agar dilution method; assay type: functional
Eubacterium sp. [6] = assay: Antimicrobial activity against Eubacterium sp. assessed as percent susceptible isolates after 48 hrs by agar dilution method; assay type: functional; summary of the method: as §2
Bacteroides caccae [7] = assay: Antimicrobial activity against Bacteroides caccae assessed as percent resistant isolates after 48 hrs by agar dilution method; assay type: functional; summary of the method: as §1
Clostridioides difficile [8] = assay: Antimicrobial activity against Clostridium difficile assessed as percent susceptible isolates after 48 hrs by agar dilution method; assay type: functional
Phocaeicola vulgatus [9] = assay: Antimicrobial activity against Bacteroides vulgatus assessed as percent resistant isolates after 48 hrs by agar dilution method; assay type: functional; summary of the method: as §1
Actinomyces israelii [10] = assay: Antimicrobial activity against Actinomyces israelii assessed as percent susceptible isolates after 48 hrs by agar dilution method; assay type: functional
Bifidobacterium sp. [11] = assay: Antimicrobial activity against Bifidobacterium sp. after 48 hrs by agar dilution method; assay type: functional
Summary of the method: (§3)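 MICs on clinical anaerobe isolates by the CLSI agar dilution method. Inoculum of 10^5 CFU applied with a Steers replicator. Plates incubated 48 h at 37°C in an anaerobic chamber.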

Prevotella buccae = assay: Antimicrobial activity against Prevotella buccae assessed as percent susceptible isolates after 48 hrs by agar dilution method; assay type: functional, Segatella buccae; summary of the method: as §2
Eubacterium sp. [12] = assay: Antimicrobial activity against Eubacterium sp. after 48 hrs by agar dilution method; assay type: functional; summary of the method: as §2
Finegoldia magna [13] = assay: Antimicrobial activity against Finegoldia magna after 48 hrs by agar dilution method; assay type: functional; summary of the method: as §2
Clostridioides difficile [14] = assay: Antimicrobial activity against Clostridium difficile after 48 hrs by agar dilution method; assay type: functional
Anaerococcus prevotii [15] = assay: Antimicrobial activity against Anaerococcus prevotii assessed as percent susceptible isolates after 48 hrs by agar dilution method; assay type: functional
Anaerococcus prevotii [16] = assay: Antimicrobial activity against Anaerococcus prevotii assessed as percent resistant isolates after 48 hrs by agar dilution method; assay type: functional; summary of the method: as §1
Bacteroides ovatus [17] = assay: Antimicrobial activity against Bacteroides ovatus after 48 hrs by agar dilution method; assay type: functional; summary of the method: as §3
[18] = tested on: Peptoniphilus asaccharolyticus; assay: Antimicrobial activity against Peptoniphilus asaccharolyticus assessed as percent susceptible isolates after 48 hrs by agar dilution method; assay type: functional; summary of the method: as §2
[19] = tested on: Peptoniphilus asaccharolyticus; assay: Antimicrobial activity against Peptoniphilus asaccharolyticus assessed as percent resistant isolates after 48 hrs by agar dilution method; assay type: functional; summary of the method: as §1
[20] = tested on: Peptostreptococcus anaerobius; assay: Antimicrobial activity against Peptostreptococcus anaerobius assessed as percent susceptible isolates after 48 hrs by agar dilution method; assay type: functional; summary of the method: as §1
Schaalia meyeri = assay: Antimicrobial activity against Actinomyces meyeri after 48 hrs by agar dilution method; assay type: functional; summary of the method: as §3
Actinomyces israelii [21] = assay: Antimicrobial activity against Actinomyces israelii after 48 hrs by agar dilution method; assay type: functional; summary of the method: as §3
Bacteroides fragilis [22] = assay: Antimicrobial activity against Bacteroides fragilis assessed as percent resistant isolates after 48 hrs by agar dilution method; assay type: functional; summary of the method: as §1
Schaalia odontolytica [23] = assay: Antimicrobial activity against Actinomyces odontolyticus assessed as percent resistant isolates after 48 hrs by agar dilution method; assay type: functional; summary of the method: as §1
[24] = tested on: Parabacteroides distasonis; assay: Antimicrobial activity against Bacteroides distasonis after 48 hrs by agar dilution method; assay type: functional; summary of the method: as §3
Fusobacterium necrogenes = assay: Antimicrobial activity against Fusobacterium necrogenes after 48 hrs by agar dilution method; assay type: functional; summary of the method: as §2
Phocaeicola vulgatus [25] = assay: Antimicrobial activity against Bacteroides vulgatus assessed as percent susceptible isolates after 48 hrs by agar dilution method; assay type: functional
Bacteroides ovatus [26] = assay: Antimicrobial activity against Bacteroides ovatus assessed as percent susceptible isolates after 48 hrs by agar dilution method; assay type: functional
Bacteroides caccae [27] = assay: Antimicrobial activity against Bacteroides caccae assessed as percent susceptible isolates after 48 hrs by agar dilution method; assay type: functional
Finegoldia magna [28] = assay: Antimicrobial activity against Finegoldia magna assessed as percent resistant isolates after 48 hrs by agar dilution method; assay type: functional; summary of the method: as §1
Fusobacterium mortiferum = assay: Antimicrobial activity against Fusobacterium mortiferum after 48 hrs by agar dilution method; assay type: functional; summary of the method: as §2
Bifidobacterium sp. [29] = assay: Antimicrobial activity against Bifidobacterium sp. assessed as percent resistant isolates after 48 hrs by agar dilution method; assay type: functional; summary of the method: as §1
Parvimonas micra = assay: Antimicrobial activity against Peptostreptococcus micros assessed as percent susceptible isolates after 48 hrs by agar dilution method; assay type: functional; summary of the method: as §1
Clostridium perfringens = assay: Antimicrobial activity against Clostridium perfringens assessed as percent susceptible isolates after 48 hrs by agar dilution method; assay type: functional
Eggerthella lenta [30] = assay: Antimicrobial activity against Eubacterium lentum assessed as percent susceptible isolates after 48 hrs by agar dilution method; assay type: functional; summary of the method: as §2
[31] = tested on: Bifidobacterium adolescentis; assay: Antimicrobial activity against Bifidobacterium adolescentis after 48 hrs by agar dilution method; assay type: functional; summary of the method: as §3
Eubacterium sp. [32] = assay: Antimicrobial activity against Eubacterium sp. assessed as percent resistant isolates after 48 hrs by agar dilution method; assay type: functional; summary of the method: as §1
Prevotella bivia = assay: Antimicrobial activity against Prevotella bivia assessed as percent resistant isolates after 48 hrs by agar dilution method; assay type: functional; summary of the method: as §1
Prevotella intermedia = assay: Antimicrobial activity against Prevotella intermedia after 48 hrs by agar dilution method; assay type: functional; summary of the method: as §2
Clostridioides difficile [33] = assay: Antimicrobial activity against Clostridium difficile assessed as percent resistant isolates after 48 hrs by agar dilution method; assay type: functional
Anaerococcus prevotii [34] = assay: Antimicrobial activity against Anaerococcus prevotii after 48 hrs by agar dilution method; assay type: functional; summary of the method: as §3
Actinomyces naeslundii = assay: Antimicrobial activity against Actinomyces naeslundii after 48 hrs by agar dilution method; assay type: functional; summary of the method: as §3
[35] = tested on: Peptostreptococcus anaerobius; assay: Antimicrobial activity against Peptostreptococcus anaerobius after 48 hrs by agar dilution method; assay type: functional; summary of the method: as §2
Bacteroides fragilis [36] = assay: Antimicrobial activity against Bacteroides fragilis after 48 hrs by agar dilution method; assay type: functional; summary of the method: as §3
Schaalia odontolytica [37] = assay: Antimicrobial activity against Actinomyces odontolyticus assessed as percent susceptible isolates after 48 hrs by agar dilution method; assay type: functional

CO[C@@]1(NC(=O)C2SC(=C(C(N)=O)C(=O)O)S2)C(=O)N2C(C(=O)O)=C(CSc3nnnn3C)CS[C@@H]21 (stereo partly drawn) [CEFOTETAN]
Activity [1]: 0%
Activity (Hoylesella oralis): 72%
Activity (Eggerthella lenta [2]): 15%
MIC [3]: 0.06 µg/mL (≈ 0.104 µM)
MIC (Fusobacterium nucleatum): 0.06 µg/mL (≈ 0.104 µM)
Activity (Bacteroides ovatus [4]): 86%
Activity (Bacteroides fragilis [5]): 71%
Activity (Eubacterium sp. [6]): 85%
Activity (Bacteroides caccae [7]): 86%
Activity (Clostridioides difficile [8]): 83%
Activity (Phocaeicola vulgatus [9]): 86%
Activity (Actinomyces israelii [10]): 85%
MIC50 (Bifidobacterium sp. [11]): 4 µg/mL (≈ 6.95 µM)
MIC90 (Bifidobacterium sp. [11]): 64 µg/mL (≈ 111 µM)
Activity (Prevotella buccae): 72%
MIC50 (Eubacterium sp. [12]): 4 µg/mL (≈ 6.95 µM)
MIC90 (Eubacterium sp. [12]): 64 µg/mL (≈ 111 µM)
MIC50 (Finegoldia magna [13]): 1 µg/mL (≈ 1.74 µM)
MIC90 (Finegoldia magna [13]): 2 µg/mL (≈ 3.47 µM)
MIC (Clostridioides difficile [14]): 8 µg/mL (≈ 13.9 µM)
MIC50 (Clostridioides difficile [14]): 8 µg/mL (≈ 13.9 µM)
MIC90 (Clostridioides difficile [14]): 128 µg/mL (≈ 222 µM)
Activity (Anaerococcus prevotii [15]): 100%
Activity (Anaerococcus prevotii [16]): 0%
MIC50 (Bacteroides ovatus [17]): > 128 µg/mL
MIC90 (Bacteroides ovatus [17]): > 128 µg/mL
Activity [18]: 100%
Activity [19]: 0%
Activity [20]: 62%
MIC50 (Schaalia meyeri): 4 µg/mL (≈ 6.95 µM)
MIC90 (Schaalia meyeri): 64 µg/mL (≈ 111 µM)
MIC50 (Actinomyces israelii [21]): 4 µg/mL (≈ 6.95 µM)
MIC90 (Actinomyces israelii [21]): 64 µg/mL (≈ 111 µM)
Activity (Bacteroides fragilis [22]): 14%
Activity (Schaalia odontolytica [23]): 15%
MIC50 [24]: > 128 µg/mL
MIC90 [24]: > 128 µg/mL
MIC (Fusobacterium necrogenes): 0.06 µg/mL (≈ 0.104 µM)
Activity (Phocaeicola vulgatus [25]): 89%
Activity (Bacteroides ovatus [26]): 89%
Activity (Bacteroides caccae [27]): 89%
Activity (Finegoldia magna [28]): 0%
MIC (Fusobacterium mortiferum): 0.06 µg/mL (≈ 0.104 µM)
Activity (Bifidobacterium sp. [29]): 15%
Activity (Parvimonas micra): 31%
Activity (Clostridium perfringens): 100%
Activity (Eggerthella lenta [30]): 85%
MIC50 [31]: 4 µg/mL (≈ 6.95 µM)
MIC90 [31]: 64 µg/mL (≈ 111 µM)
Activity (Eubacterium sp. [32]): 15%
Activity (Prevotella bivia): 17%
MIC50 (Prevotella intermedia): 2 µg/mL (≈ 3.47 µM)
MIC90 (Prevotella intermedia): 16 µg/mL (≈ 27.8 µM)
Activity (Clostridioides difficile [33]): 17%
MIC50 (Anaerococcus prevotii [34]): 1 µg/mL (≈ 1.74 µM)
MIC90 (Anaerococcus prevotii [34]): 2 µg/mL (≈ 3.47 µM)
MIC50 (Actinomyces naeslundii): 4 µg/mL (≈ 6.95 µM)
MIC90 (Actinomyces naeslundii): 64 µg/mL (≈ 111 µM)
MIC50 [35]: 4 µg/mL (≈ 6.95 µM)
MIC90 [35]: 64 µg/mL (≈ 111 µM)
MIC50 (Bacteroides fragilis [36]): 8 µg/mL (≈ 13.9 µM)
MIC90 (Bacteroides fragilis [36]): 64 µg/mL (≈ 111 µM)
Activity (Schaalia odontolytica [37]): 85%

From ChEMBL document CHEMBL1671716, “Antimicrobial susceptibility patterns for recent clinical isolates of anaerobic bacteria in South Korea” (2010)
